Measurements taken from ChEMBL document CHEMBL1125826, “Synthesis and biological activity of 5-amino- and 5-hydroxyquinolones, and the overwhelming influence of the remote N1-substituent in determining the structure-activity relationship” (1991).
In brackets after ≈: the same amount, converted by molar mass.

Assays:
Type in all cases: functional
Staphylococcus aureus [1] = assay: Antibacterial activity was determined against gram positive organism, Staphylococcus aureus UC76
How it was run: (§1)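 MIC (µg/mL) by standard microtitration against a panel of 10 Gram-positive and Gram-negative organisms; values averaged from multiple experiments.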

Streptococcus pneumoniae [2] = assay: Antibacterial activity was determined against gram positive organism, Streptococcus pneumoniae SV-1; how it was run: as §1
[3] = target: DNA gyrase (Escherichia coli) (UniProt P0AES6+P0AES4); assay: Minimum inhibitory concentration against Escherichia coli DNA-gyrase in supercoiling assay
Enterococcus faecalis = assay: Antibacterial activity was determined against gram positive organism, Streptococcus faecalis MGH-2; how it was run: as §1
Escherichia coli [4] = assay: Antibacterial activity was determined against gram negative organism, Escherichia coli vogel; how it was run: as §1
Escherichia coli [5] = assay: The in vivo potency was determined in female charles river CD-1 mice infected with Escherichia coli after sc administration; conditions: for ED50: Escherichia coli, sc, read-out: PD50
How it was run: (§2)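 Acute lethal systemic infection in female CD-1 mice, 16 mice per route; single subcutaneous dose given at the time of challenge; median protective dose (PD50, mg/kg) determined.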

Escherichia coli [6] = assay: The in vivo potency was determined in female charles river CD-1 mice infected with Escherichia coli after peroral administration; conditions: for ED50: Escherichia coli, po, read-out: PD50
How it was run: (§3)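 Acute lethal systemic infection in female CD-1 mice, 16 mice per route; single dose given orally by gavage at the time of challenge; median protective dose (PD50, mg/kg) determined.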

Staphylococcus aureus [7] = assay: Antibacterial activity was determined against gram positive organism, Staphylococcus aureus H228; how it was run: as §1
Klebsiella pneumoniae = assay: Antibacterial activity was determined against gram negative organism, Klebsiella pneumoniae MGH-2; how it was run: as §1
Streptococcus pyogenes [8] = assay: Antibacterial activity was determined against gram positive organism, Streptococcus pyogenes C203; how it was run: as §1
Pseudomonas aeruginosa = assay: Antibacterial activity was determined against gram negative organism, Pseudomonas aeruginosa UI-18; how it was run: as §1
Bacteria [9] = assay: MIC ratio measured as the mean MICs of gram-positive bacteria
How it was run: (§4)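 Geometric mean of the microtitration MICs (µg/mL) over the Gram-negative organisms, and separately over the Gram-positive organisms, of the 10-strain panel; individual MICs averaged from multiple experiments.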

Streptococcus pyogenes [10] = assay: The in vivo potency was determined in female charles river CD-1 mice infected with Streptococcus pyogenes after peroral administration; conditions: for ED50: Streptococcus pyogenes, po, read-out: PD50; how it was run: as §3
Bacteria [11] = assay: Antibacterial activity was determined against gram negative organism, Providencia rettgeri. M1771; how it was run: as §1
Enterobacter cloacae = assay: Antibacterial activity was determined against gram negative organism, Enterobacter cloacae MA2646
Bacteria [12] = assay: MIC ratio measured as the mean MICs of gram-negative bacteria; how it was run: as §4
Streptococcus pyogenes [13] = assay: The in vivo potency was determined in female charles river CD-1 mice infected with Streptococcus pyogenes after sc administration; conditions: for ED50: Streptococcus pyogenes, sc, read-out: PD50; how it was run: as §2
Streptococcus pneumoniae [14] = assay: The in vivo potency was determined in female charles river CD-1 mice infected with Streptococcus pneumoniae after sc administration; how it was run: as §2
Streptococcus pneumoniae [15] = assay: The in vivo potency was determined in female charles river CD-1 mice infected with Streptococcus pneumoniae after peroral administration; how it was run: as §3
[16] = Staphylococcus aureus, read-out: MIC
[17] = Streptococcus pneumoniae, read-out: MIC
[18] = Enterococcus faecalis, read-out: MIC
[19] = Escherichia coli, read-out: MIC
[20] = Klebsiella pneumoniae, read-out: MIC
[21] = Streptococcus pyogenes, read-out: MIC
[22] = Pseudomonas aeruginosa, read-out: MIC
[23] = Enterobacter cloacae, read-out: MIC

| Compound | MIC (Staphylococcus aureus [1]; [16]) [µg/mL] | MIC (Streptococcus pneumoniae [2]; [17]) [µg/mL] | MIC [3] [µg/mL] | MIC (Enterococcus faecalis; [18]) [µg/mL] | MIC (Escherichia coli [4]; [19]) [µg/mL] | ED50 (Escherichia coli [5]) [mg/kg] | ED50 (Escherichia coli [6]) [mg/kg] | MIC (Staphylococcus aureus [7]; [16]) [µg/mL] | MIC (Klebsiella pneumoniae; [20]) [µg/mL] | MIC (Streptococcus pyogenes [8]; [21]) [µg/mL] | MIC (Pseudomonas aeruginosa; [22]) [µg/mL] | Geometric mean MIC over Gram-positive bacteria (µg/mL) (Bacteria [9]) | ED50 (Streptococcus pyogenes [10]) [mg/kg] | MIC (Bacteria [11]; Bacteria, read-out: MIC) [µg/mL] | MIC (Enterobacter cloacae; [23]) [µg/mL] | Geometric mean MIC over Gram-negative bacteria (µg/mL) (Bacteria [12]) | ED50 (Streptococcus pyogenes [13]) [mg/kg] | further results |
| --- | --- | --- | --- | --- | --- | --- | --- | --- | --- | --- | --- | --- | --- | --- | --- | --- | --- | --- |
| CC1CN(c2c(F)c(O)c3c(=O)c(C(=O)O)cn(C4CC4)c3c2F)CCN1 (stereo not drawn) | 0.1 (≈ 0.264 µM) | 0.4 (≈ 1.05 µM) | 0.5 (≈ 1.32 µM) | 0.8 (≈ 2.11 µM) | 0.05 (≈ 0.132 µM) | 0.8 | 2 | 0.8 (≈ 2.11 µM) | 0.2 (≈ 0.527 µM) | 0.4 (≈ 1.05 µM) | 1.6 (≈ 4.22 µM) | 0.4 | > 50 | 0.2 (≈ 0.527 µM) | 0.1 (≈ 0.264 µM) | 0.2 | > 50 | – |
| CC1CN(c2cc3c(c(N)c2F)c(=O)c(C(=O)O)cn3C2CC2)CCN1 (stereo not drawn) | 0.05 (≈ 0.139 µM) | 0.1 (≈ 0.277 µM) | 0.5 (≈ 1.39 µM) | 0.2 (≈ 0.555 µM) | 0.013 (≈ 0.0361 µM) | 0.4 | 2 | 0.2 (≈ 0.555 µM) | 0.025 (≈ 0.0694 µM) | 0.2 (≈ 0.555 µM) | 0.4 (≈ 1.11 µM) | 0.13 | 66 | 0.1 (≈ 0.277 µM) | 0.025 (≈ 0.0694 µM) | 0.058 | 21 | – |
| Nc1c(F)c(N2CCC(N)C2)cc2c1c(=O)c(C(=O)O)cn2C1CC1 (stereo not drawn) | 0.025 (≈ 0.0722 µM) | 0.025 (≈ 0.0722 µM) | 2 (≈ 5.77 µM) | 0.05 (≈ 0.144 µM) | 0.013 (≈ 0.0375 µM) | 0.7 | 8 | 0.1 (≈ 0.289 µM) | 0.025 (≈ 0.0722 µM) | 0.05 (≈ 0.144 µM) | 0.4 (≈ 1.15 µM) | 0.044 | 110 | 0.05 (≈ 0.144 µM) | 0.013 (≈ 0.0375 µM) | 0.038 | 6 | – |
| NC1CCN(c2c(F)cc3c(=O)c(C(=O)O)cn(C4CC4)c3c2Cl)C1 (stereo in doubt; 1h-4) [CLINAFLOXACIN] | – | – | – | – | – | – | – | – | – | – | – | 0.029 | – | – | – | – | – | MIC (Staphylococcus aureus [1]): 0.013 µg/mL (≈ 0.0355 µM); MIC (Streptococcus pneumoniae [2]): 0.025 µg/mL (≈ 0.0683 µM); MIC (Enterococcus faecalis): 0.05 µg/mL (≈ 0.137 µM); MIC (Escherichia coli [4]): 0.025 µg/mL (≈ 0.0683 µM); PD50 (Streptococcus pneumoniae [14]): 5 mg/kg; PD50 (Escherichia coli [5]): 0.6 mg/kg; PD50 (Escherichia coli [6]): 3 mg/kg; MIC (Staphylococcus aureus [7]): 0.025 µg/mL (≈ 0.0683 µM); PD50 (Streptococcus pneumoniae [15]): 14 mg/kg; MIC (Klebsiella pneumoniae): 0.025 µg/mL (≈ 0.0683 µM); MIC (Streptococcus pyogenes [8]): 0.05 µg/mL (≈ 0.137 µM); MIC (Pseudomonas aeruginosa): 0.05 µg/mL (≈ 0.137 µM); PD50 (Streptococcus pyogenes [10]): 10 mg/kg; MIC (Bacteria [11]): 0.025 µg/mL (≈ 0.0683 µM); MIC (Enterobacter cloacae): 0.025 µg/mL (≈ 0.0683 µM); PD50 (Streptococcus pyogenes [13]): 4 mg/kg |
| Nc1c(F)c(N2CCNCC2)c(Cl)c2c1c(=O)c(C(=O)O)cn2C1CC1 | 0.025 (≈ 0.0657 µM) | 0.1 (≈ 0.263 µM) | 1 (≈ 2.63 µM) | 0.1 (≈ 0.263 µM) | 0.025 (≈ 0.0657 µM) | 0.5 | 2 | 0.1 (≈ 0.263 µM) | 0.05 (≈ 0.131 µM) | 0.2 (≈ 0.525 µM) | 0.8 (≈ 2.1 µM) | 0.087 | 26 | 0.1 (≈ 0.263 µM) | 0.025 (≈ 0.0657 µM) | 0.076 | 10 | – |
| NC1CCN(c2c(F)cc3c(=O)c(C(=O)O)cn(C4CC4)c3c2Cl)C1 (stereo in doubt; 1f-4) [CLINAFLOXACIN] | 0.025 (≈ 0.0683 µM) | – | – | 0.1 (≈ 0.273 µM) | 0.025 (≈ 0.0683 µM) | 0.5 | 3 | – | 0.05 (≈ 0.137 µM) | 0.1 (≈ 0.273 µM) | – | 0.075 | – | – | 0.025 (≈ 0.0683 µM) | – | 4 | MIC (Streptococcus pneumoniae [2]): 0.1 µg/mL (≈ 0.273 µM); PD50 (Streptococcus pneumoniae [14]): 11 mg/kg; MIC (Staphylococcus aureus [7]): 0.1 µg/mL (≈ 0.273 µM); PD50 (Streptococcus pneumoniae [15]): 97 mg/kg; MIC (Pseudomonas aeruginosa): 0.2 µg/mL (≈ 0.547 µM); PD50 (Streptococcus pyogenes [10]): 43 mg/kg; MIC (Bacteria [11]): 0.1 µg/mL (≈ 0.273 µM) |
| CC1CN(c2cc3c(cc2F)c(=O)c(C(=O)O)cn3C2CC2)CCN1 (stereo not drawn) | 0.1 (≈ 0.29 µM) | 0.2 (≈ 0.579 µM) | 0.5 (≈ 1.45 µM) | 0.4 (≈ 1.16 µM) | 0.025 (≈ 0.0724 µM) | 0.4 | 1 | 0.4 (≈ 1.16 µM) | 0.05 (≈ 0.145 µM) | 0.2 (≈ 0.579 µM) | 0.4 (≈ 1.16 µM) | 0.23 | 39 | 0.1 (≈ 0.29 µM) | 0.025 (≈ 0.0724 µM) | 0.066 | 12 | – |
| O=C(O)c1cn(C2CC2)c2cc(N3CCNCC3)c(F)cc2c1=O [CIPROFLOXACIN] | 0.2 (≈ 0.604 µM) | 0.8 (≈ 2.41 µM) | – | 0.8 (≈ 2.41 µM) | – | 0.3 | 1 | 1.6 (≈ 4.83 µM) | 0.05 (≈ 0.151 µM) | 0.8 (≈ 2.41 µM) | 0.4 (≈ 1.21 µM) | – | > 100 | 0.05 (≈ 0.151 µM) | – | – | 19 | ED50 (Streptococcus pneumoniae [14]; Streptococcus pneumoniae, sc, read-out: PD50): 228 mg/kg; ED50 (Streptococcus pneumoniae [15]; Streptococcus pneumoniae, po, read-out: PD50): > 100 mg/kg |
